Data from ChEMBL document CHEMBL2401705, “Discovery of triazines as potent, selective and orally active PDE4 inhibitors” (Bioorg Med Chem Lett, 2013).
Converted amounts (≈) assume the structure as drawn.

What was measured:
[1] = Intrinsic clearance in rat liver microsomes; format: ADME, Microsome; settings: read-out: CLH
[2] = biological target: High affinity 3',5'-cyclic-AMP phosphodiesterase 7A (Homo sapiens, UniProt Q13946); test: Inhibition of human full length PDE7A1 expressed in baculovirus infected sf21 cells
Sequence of High affinity 3',5'-cyclic-AMP phosphodiesterase 7A (Q13946 whole entry): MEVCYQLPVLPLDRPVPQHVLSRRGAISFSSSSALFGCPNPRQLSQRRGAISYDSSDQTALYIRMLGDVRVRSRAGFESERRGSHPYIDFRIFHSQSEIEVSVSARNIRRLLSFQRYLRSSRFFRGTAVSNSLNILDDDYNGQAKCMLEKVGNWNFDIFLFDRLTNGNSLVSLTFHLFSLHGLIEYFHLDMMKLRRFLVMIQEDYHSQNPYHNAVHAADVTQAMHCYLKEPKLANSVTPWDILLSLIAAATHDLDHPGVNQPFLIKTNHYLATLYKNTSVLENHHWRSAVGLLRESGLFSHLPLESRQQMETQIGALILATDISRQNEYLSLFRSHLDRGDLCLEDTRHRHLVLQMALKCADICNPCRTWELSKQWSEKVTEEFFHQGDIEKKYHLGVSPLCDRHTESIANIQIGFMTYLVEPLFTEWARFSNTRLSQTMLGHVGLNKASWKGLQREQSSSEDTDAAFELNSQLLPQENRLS

[3] = biological target: 3',5'-cyclic-AMP phosphodiesterase 4A (Homo sapiens, UniProt P27815); test: Inhibition of human full length PDE4A4 expressed in baculovirus infected sf21 cells
Sequence of 3',5'-cyclic-AMP phosphodiesterase 4A (P27815 whole entry): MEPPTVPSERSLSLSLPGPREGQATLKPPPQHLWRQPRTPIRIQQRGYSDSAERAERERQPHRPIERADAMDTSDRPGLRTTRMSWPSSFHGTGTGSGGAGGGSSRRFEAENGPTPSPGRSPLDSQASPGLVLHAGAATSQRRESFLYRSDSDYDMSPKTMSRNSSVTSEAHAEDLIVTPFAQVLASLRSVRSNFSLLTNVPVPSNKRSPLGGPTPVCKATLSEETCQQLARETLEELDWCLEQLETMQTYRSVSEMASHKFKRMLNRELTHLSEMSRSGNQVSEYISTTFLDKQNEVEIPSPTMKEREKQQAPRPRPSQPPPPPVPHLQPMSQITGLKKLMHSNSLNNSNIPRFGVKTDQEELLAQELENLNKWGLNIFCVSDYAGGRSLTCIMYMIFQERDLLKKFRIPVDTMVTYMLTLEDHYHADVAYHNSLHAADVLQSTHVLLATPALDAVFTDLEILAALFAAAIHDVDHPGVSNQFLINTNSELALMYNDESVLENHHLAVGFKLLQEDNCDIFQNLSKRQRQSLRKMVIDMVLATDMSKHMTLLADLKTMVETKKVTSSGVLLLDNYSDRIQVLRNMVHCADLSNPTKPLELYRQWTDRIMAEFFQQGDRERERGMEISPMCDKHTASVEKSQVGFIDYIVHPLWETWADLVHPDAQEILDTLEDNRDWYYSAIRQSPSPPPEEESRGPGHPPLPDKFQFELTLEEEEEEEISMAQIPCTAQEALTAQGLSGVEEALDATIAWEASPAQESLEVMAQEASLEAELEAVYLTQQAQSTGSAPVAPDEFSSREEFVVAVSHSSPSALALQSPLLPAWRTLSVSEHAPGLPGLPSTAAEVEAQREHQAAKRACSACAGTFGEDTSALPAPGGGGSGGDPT

[4] = test system: Mustela putorius furo; test: Toxicity in po dosed ferret assessed as first emetic dose by measuring occurrence of vomiting episode after 6 hrs; format: organism-based; settings: in vivo
How it was run: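 Ferrets were given oral doses and watched for 6 h after administration for a vomiting episode; the first emetic dose was reported in mg/kg.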

[5] = biological target: serum albumin (Homo sapiens, UniProt P02768); test: Binding affinity to human serum albumin; format: ADME; settings: read-out: PB (converted)
Sequence of serum albumin (P02768 whole entry): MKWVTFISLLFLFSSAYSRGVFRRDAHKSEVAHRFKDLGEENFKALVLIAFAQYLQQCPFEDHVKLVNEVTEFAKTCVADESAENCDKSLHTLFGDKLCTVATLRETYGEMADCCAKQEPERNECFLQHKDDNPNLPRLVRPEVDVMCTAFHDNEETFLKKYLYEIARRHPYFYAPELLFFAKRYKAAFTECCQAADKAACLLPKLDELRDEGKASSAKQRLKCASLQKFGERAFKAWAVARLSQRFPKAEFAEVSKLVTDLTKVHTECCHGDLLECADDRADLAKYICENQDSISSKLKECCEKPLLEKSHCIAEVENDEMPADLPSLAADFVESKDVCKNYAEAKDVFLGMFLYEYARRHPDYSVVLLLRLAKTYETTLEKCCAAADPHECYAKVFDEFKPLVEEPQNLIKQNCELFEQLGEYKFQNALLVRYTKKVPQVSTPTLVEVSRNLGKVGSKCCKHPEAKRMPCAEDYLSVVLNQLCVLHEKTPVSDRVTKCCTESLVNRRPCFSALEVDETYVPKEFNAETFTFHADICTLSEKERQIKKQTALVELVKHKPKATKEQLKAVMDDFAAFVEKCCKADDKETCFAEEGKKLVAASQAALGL

[6] = test system: Mustela putorius furo; test: Inhibition of LPS-induced neutrophilia in ferret COPD model BAL-fluid at 0.1 mg/kg, po; format: functional
How it was run: (§1)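 Ferrets challenged by LPS inhalation, with compound given orally. Read-out is the change in neutrophil count in bronchoalveolar lavage fluid, expressed as percentage inhibition.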

[7] = test system: Mustela putorius furo; test: Inhibition of LPS-induced neutrophilia in ferret COPD model BAL-fluid at 0.01 mg/kg, po; format: functional; how it was run: as §1
[8] = test system: PBMC; test: Inhibition of TNFalpha production in human PBMC; format: functional, cell-based
[9] = test system: Blood; test: Inhibition of TNFalpha production in human whole blood; format: functional, tissue-based
[10] = test system: Rattus norvegicus; test: Inhibition of LPS-induced neutrophil accumulation in rat lung at 0.1 mg/kg, po; format: functional
[11] = Intrinsic clearance in human liver microsomes; format: ADME, Microsome; settings: read-out: CLH
[12] = biological target: hERG (KCNH2) (Homo sapiens, UniProt Q12809); test: Inhibition of human ERG at 10 uM
How it was run: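 hERG measured in a binding assay, reported as percent inhibition at 10 µM.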

[13] = Intrinsic clearance in dog liver microsomes; format: ADME, Canis lupus familiaris, Microsome; settings: read-out: CLH
[14] = Cmax in rat at 3 mg/kg, po; format: ADME, organism-based; parameters: dose 3 mg/kg, route oral; settings: in vivo
[15] = Volume of distribution in rat at 3 mg/kg; format: ADME, organism-based; parameters: dose 3 mg/kg; settings: in vivo
[16] = Half life in rat at 3 mg/kg, iv; format: ADME, organism-based; parameters: dose 3 mg/kg, route intravenous; settings: in vivo
[17] = Oral bioavailability in rat; format: ADME, organism-based; settings: in vivo
[18] = Clearance in rat at 3 mg/kg, iv; format: ADME, organism-based; parameters: dose 3 mg/kg, route intravenous; settings: in vivo
[19] = Inhibition of bovine retina PDE6; parameters: species or system Bos taurus
[20] = biological target: cAMP and cAMP-inhibited cGMP 3',5'-cyclic phosphodiesterase 10A (Homo sapiens, UniProt Q9Y233); test: Inhibition of human recombinant PDE10A
Sequence of cAMP and cAMP-inhibited cGMP 3',5'-cyclic phosphodiesterase 10A (Q9Y233 whole entry): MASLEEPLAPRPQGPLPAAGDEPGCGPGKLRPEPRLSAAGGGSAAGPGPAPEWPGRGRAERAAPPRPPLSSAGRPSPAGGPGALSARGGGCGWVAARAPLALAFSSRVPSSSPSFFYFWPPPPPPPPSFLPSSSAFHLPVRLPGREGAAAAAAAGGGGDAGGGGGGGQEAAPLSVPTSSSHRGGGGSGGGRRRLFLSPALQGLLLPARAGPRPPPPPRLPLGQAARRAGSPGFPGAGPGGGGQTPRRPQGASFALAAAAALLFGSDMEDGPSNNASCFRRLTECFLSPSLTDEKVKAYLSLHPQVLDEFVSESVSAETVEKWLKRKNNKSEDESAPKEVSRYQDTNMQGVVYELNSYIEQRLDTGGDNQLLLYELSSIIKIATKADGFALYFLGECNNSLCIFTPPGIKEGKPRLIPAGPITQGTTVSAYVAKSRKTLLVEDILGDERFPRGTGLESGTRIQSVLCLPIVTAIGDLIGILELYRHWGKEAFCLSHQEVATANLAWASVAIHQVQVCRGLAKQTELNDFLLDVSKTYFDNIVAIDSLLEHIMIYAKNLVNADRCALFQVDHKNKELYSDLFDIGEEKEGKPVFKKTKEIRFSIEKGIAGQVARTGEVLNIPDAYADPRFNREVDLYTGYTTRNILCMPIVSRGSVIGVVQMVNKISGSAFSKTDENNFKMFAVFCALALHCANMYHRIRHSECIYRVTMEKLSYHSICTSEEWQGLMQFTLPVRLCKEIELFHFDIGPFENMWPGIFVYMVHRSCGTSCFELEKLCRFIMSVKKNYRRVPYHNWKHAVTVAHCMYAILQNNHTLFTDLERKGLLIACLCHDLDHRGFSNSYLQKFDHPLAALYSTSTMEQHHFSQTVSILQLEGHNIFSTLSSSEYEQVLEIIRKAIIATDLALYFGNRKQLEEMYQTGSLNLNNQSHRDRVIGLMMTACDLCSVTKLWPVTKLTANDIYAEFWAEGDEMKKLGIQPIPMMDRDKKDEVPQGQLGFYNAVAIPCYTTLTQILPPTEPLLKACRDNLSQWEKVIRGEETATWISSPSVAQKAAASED

[21] = biological target: Dual 3',5'-cyclic-AMP and -GMP phosphodiesterase 11A (Homo sapiens, UniProt Q9HCR9); test: Inhibition of human recombinant PDE11A
Sequence of Dual 3',5'-cyclic-AMP and -GMP phosphodiesterase 11A (Q9HCR9 whole entry): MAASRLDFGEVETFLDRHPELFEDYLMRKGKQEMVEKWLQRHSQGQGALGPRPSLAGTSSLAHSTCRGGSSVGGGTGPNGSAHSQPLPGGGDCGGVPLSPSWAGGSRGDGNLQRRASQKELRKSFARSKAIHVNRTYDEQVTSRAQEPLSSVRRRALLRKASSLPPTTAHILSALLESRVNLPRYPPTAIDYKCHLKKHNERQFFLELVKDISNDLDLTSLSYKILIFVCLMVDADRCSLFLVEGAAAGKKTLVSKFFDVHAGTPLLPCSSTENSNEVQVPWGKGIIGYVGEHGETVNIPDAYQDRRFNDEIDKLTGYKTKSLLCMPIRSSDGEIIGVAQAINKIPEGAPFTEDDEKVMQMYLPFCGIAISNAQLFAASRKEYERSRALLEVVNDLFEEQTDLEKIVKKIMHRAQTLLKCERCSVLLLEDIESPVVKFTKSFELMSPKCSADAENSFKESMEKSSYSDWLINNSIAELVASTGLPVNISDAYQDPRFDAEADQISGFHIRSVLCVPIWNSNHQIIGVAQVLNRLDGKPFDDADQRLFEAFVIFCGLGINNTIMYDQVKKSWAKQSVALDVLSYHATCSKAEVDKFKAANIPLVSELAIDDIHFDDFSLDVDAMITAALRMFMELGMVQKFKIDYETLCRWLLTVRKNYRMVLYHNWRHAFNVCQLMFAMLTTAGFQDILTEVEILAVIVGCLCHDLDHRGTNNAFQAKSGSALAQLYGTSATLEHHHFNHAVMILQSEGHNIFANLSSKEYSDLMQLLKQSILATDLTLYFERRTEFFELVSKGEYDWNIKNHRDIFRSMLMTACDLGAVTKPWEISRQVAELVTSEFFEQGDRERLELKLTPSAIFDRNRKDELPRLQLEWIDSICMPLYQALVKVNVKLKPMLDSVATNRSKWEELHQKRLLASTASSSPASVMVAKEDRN

[22] = biological target: High affinity cAMP-specific and IBMX-insensitive 3',5'-cyclic phosphodiesterase 8A (Homo sapiens, UniProt O60658); test: Inhibition of human recombinant PDE8A
[23] = biological target: High affinity cGMP-specific 3',5'-cyclic phosphodiesterase 9A (Homo sapiens, UniProt O76083); test: Inhibition of human recombinant PDE9A
[24] = biological target: cGMP-specific 3',5'-cyclic phosphodiesterase (Homo sapiens, UniProt O76074); test: Inhibition of human recombinant PDE5A
[25] = biological target: cGMP-inhibited 3',5'-cyclic phosphodiesterase 3A (Homo sapiens, UniProt Q14432); test: Inhibition of human recombinant PDE3A
[26] = biological target: cGMP-dependent 3',5'-cyclic phosphodiesterase (Homo sapiens, UniProt O00408); test: Inhibition of human recombinant PDE2A
[27] = biological target: Dual specificity calcium/calmodulin-dependent 3',5'-cyclic nucleotide phosphodiesterase 1B (Homo sapiens, UniProt Q01064); test: Inhibition of human recombinant PDE1B
[28] = biological target: 3',5'-cyclic-AMP phosphodiesterase 4B (Homo sapiens, UniProt Q07343); test: Inhibition of full length PDE4B1 (unknown origin)
[29] = biological target: 3',5'-cyclic-AMP phosphodiesterase 4D (Rattus norvegicus, UniProt P14270); test: Inhibition of rat PDE4D3
[30] = Inhibition of CYP3A4D (unknown origin); format: ADME, Homo sapiens
[31] = Inhibition of CYP3A4Q (unknown origin); format: ADME, Homo sapiens
[32] = biological target: Cytochrome P450 2D6 (Homo sapiens, UniProt P10635); test: Inhibition of CYP2D6 (unknown origin); format: ADME
Sequence of Cytochrome P450 2D6 (P10635 whole entry): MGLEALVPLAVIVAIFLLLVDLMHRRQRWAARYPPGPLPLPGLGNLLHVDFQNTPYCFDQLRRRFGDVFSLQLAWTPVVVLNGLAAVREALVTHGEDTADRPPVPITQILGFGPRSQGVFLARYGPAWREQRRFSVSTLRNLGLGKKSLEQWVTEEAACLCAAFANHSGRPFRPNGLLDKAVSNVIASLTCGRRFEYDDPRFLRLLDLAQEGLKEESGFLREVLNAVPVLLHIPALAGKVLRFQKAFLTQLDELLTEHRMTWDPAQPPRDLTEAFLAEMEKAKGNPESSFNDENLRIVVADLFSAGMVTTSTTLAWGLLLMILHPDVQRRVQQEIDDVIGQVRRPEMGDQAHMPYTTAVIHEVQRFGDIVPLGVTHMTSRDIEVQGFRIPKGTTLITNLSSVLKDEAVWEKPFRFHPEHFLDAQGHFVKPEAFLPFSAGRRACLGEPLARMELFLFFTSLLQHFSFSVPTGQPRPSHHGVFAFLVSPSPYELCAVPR

[33] = Inhibition of CYP3A4B (unknown origin); format: ADME, Homo sapiens
[34] = biological target: Cytochrome P450 2A6 (Homo sapiens, UniProt P11509); test: Inhibition of CYP2A6 (unknown origin); format: ADME
[35] = biological target: Cytochrome P450 2C9 (Homo sapiens, UniProt P11712); test: Inhibition of CYP2C9 (unknown origin); format: ADME
[36] = biological target: Cytochrome P450 2C19 (Homo sapiens, UniProt P33261); test: Inhibition of CYP2C19 (unknown origin); format: ADME
[37] = biological target: Cytochrome P450 1A1 (Homo sapiens, UniProt P04798); test: Inhibition of CYP1A1 (unknown origin); format: ADME
[38] = biological target: Cytochrome P450 1A2 (Homo sapiens, UniProt P05177); test: Inhibition of CYP1A2 (unknown origin); format: ADME
Sequence of Cytochrome P450 1A2 (P05177 whole entry): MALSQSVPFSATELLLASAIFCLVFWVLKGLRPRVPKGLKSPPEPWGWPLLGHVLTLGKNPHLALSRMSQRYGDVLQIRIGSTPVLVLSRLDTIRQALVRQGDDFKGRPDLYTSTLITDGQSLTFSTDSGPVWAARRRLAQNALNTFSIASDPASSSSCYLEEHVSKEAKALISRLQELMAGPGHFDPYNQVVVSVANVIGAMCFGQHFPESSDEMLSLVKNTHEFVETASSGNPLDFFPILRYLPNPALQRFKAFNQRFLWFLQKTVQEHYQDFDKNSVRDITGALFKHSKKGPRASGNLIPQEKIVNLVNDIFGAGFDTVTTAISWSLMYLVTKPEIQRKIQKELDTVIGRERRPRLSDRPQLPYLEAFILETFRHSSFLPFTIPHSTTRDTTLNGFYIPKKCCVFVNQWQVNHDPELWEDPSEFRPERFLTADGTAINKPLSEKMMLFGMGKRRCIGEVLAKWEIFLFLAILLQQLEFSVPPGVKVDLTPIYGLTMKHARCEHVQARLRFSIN

[39] = Aqueous solubility of the compound at pH 7.4; settings: buffer
[40] = test system: Mustela putorius furo; test: Inhibition of LPS-induced neutrophilia in ferret COPD model BAL-fluid at 10 mg/kg, po; format: functional
[41] = test system: Mustela putorius furo; test: Toxicity in iv dosed ferret assessed as first emetic dose by measuring occurrence of vomiting episode after 6 hrs; format: organism-based; settings: in vivo

CNc1nc(NC2(C#N)CCCCC2)nc(-n2cccn2)n1
CLint scaled [1]: 103 mL/min/kg
IC50 [2]: > 5000 nM
IC50 [3]: 3.6 nM

CCC(C#N)(CC)Nc1nc(NC)nc(-n2cncn2)n1
Activity [4]: 3 mg/kg
fraction unbound [5]: 0.49
inhibition in vivo at 0.1 mg/kg [6]: 66%
inhibition in vivo at 0.01 mg/kg [7]: 33%
IC50 [8]: 22 nM
IC50 [9]: 55 nM
inhibition in vivo at 0.1 mg/kg [10]: 41%
CLint scaled [11]: < 1 mL/min/kg
inhibition at 10 µM [12]: 6%
CLint scaled [13]: < 1 mL/min/kg
Cmax [14]: 669 ng/mL
Vd [15]: 0.5 L/kg
half-life [16]: 1.7 h
bioavailability [17]: 41%
clearance [18]: 3.3 mL/min/kg
IC50 [19]: > 1000 nM
IC50 [20]: > 1000 nM
IC50 [21]: > 1000 nM
IC50 [22]: > 1000 nM
IC50 [23]: > 1000 nM
IC50 [24]: > 1000 nM
IC50 [25]: > 1000 nM
IC50 [26]: > 1000 nM
IC50 [27]: > 1000 nM
IC50 [28]: 0.87 nM
IC50 [29]: 1.18 nM
IC50 [30]: > 10000 nM
IC50 [31]: > 10000 nM
IC50 [32]: > 10000 nM
IC50 [33]: > 10000 nM
IC50 [34]: > 10000 nM
IC50 [35]: > 10000 nM
IC50 [36]: > 10000 nM
IC50 [37]: > 10000 nM
IC50 [38]: > 10000 nM
solubility [39]: 165 µg/mL (≈ 574 µM)
CLint scaled [1]: 26 mL/min/kg
IC50 [3]: 0.81 nM

CNc1nc(Cl)nc(NC2(C#N)CCCCCC2)n1
IC50 [3]: 44 nM

CNc1nc(NC2(C#N)CCCCC2)nc(OC)n1
CLint scaled [1]: 196 mL/min/kg
IC50 [2]: 521 nM
IC50 [3]: 19 nM

COc1ccc([C@]2(C#N)CC[C@@H](C(=O)O)CC2)cc1OC1CCCC1 [CILOMILAST]
Activity [4]: 1 mg/kg
fraction unbound [5]: 0.09
inhibition in vivo at 10 mg/kg [40]: 35%
solubility [39]: 17 µg/mL (≈ 49.5 µM)

CNc1nc(NC2(C#N)CCCCC2)nc(-n2cnc(C)n2)n1
CLint scaled [1]: > 276 mL/min/kg
IC50 [2]: > 5000 nM
IC50 [3]: 1 nM

CNc1nc(Cl)nc(NC2(C#N)CCCC2)n1
IC50 [3]: 54 nM

CNc1nc(NC2(C#N)CCCCC2)nc(N(C)C)n1
CLint scaled [1]: 276 mL/min/kg
IC50 [2]: > 5000 nM
IC50 [3]: 18 nM

CNc1nc(NC2(C#N)CCCCC2)nc(-n2cnc(C#N)n2)n1
CLint scaled [1]: 210 mL/min/kg
IC50 [2]: > 5000 nM
IC50 [3]: 4.9 nM

CNc1nc(Cl)nc(NC(C)(C)C#N)n1
IC50 [3]: 160 nM

CNc1nc(Cl)nc(NC(C)(C)C)n1
IC50 [3]: 245 nM

O=C(Nc1c(Cl)cncc1Cl)c1ccc(OC(F)F)c(OCC2CC2)c1 [ROFLUMILAST]
Activity [4]: 1 mg/kg
fraction unbound [5]: 0.03
inhibition in vivo at 0.01 mg/kg [7]: 65%
solubility [39]: 1.3 µg/mL (≈ 3.22 µM)

CCC(C)(CC)Nc1nc(Cl)nc(NC)n1
IC50 [3]: 156 nM

CONc1nc(Cl)nc(NC2(C#N)CCCCC2)n1
IC50 [3]: 165 nM

CNc1nc(NC2(C#N)CCCCC2)nc(C2CC2)n1
CLint scaled [1]: 276 mL/min/kg
IC50 [2]: 539 nM
IC50 [3]: 19 nM

CNc1nc(NC(C#N)(C2CC2)C2CC2)nc(-n2cncn2)n1
solubility [39]: 22 µg/mL (≈ 70.7 µM)
CLint scaled [1]: 3.7 mL/min/kg
IC50 [3]: 0.89 nM

CCCC(C#N)(CCC)Nc1nc(NC)nc(-n2cncn2)n1
CLint scaled [1]: 32 mL/min/kg
IC50 [3]: 6.5 nM

CN(c1nc(N)nc(Cl)n1)C1(C#N)CCCCC1
IC50 [3]: 563 nM

COc1ccc(C2CNC(=O)C2)cc1OC1CCCC1 (racemic) [ROLIPRAM]
fraction unbound [5]: 0.42
Activity [41]: 0.3 mg/kg
solubility [39]: 171 µg/mL (≈ 621 µM)

CNc1nc(NC2(C#N)CCCC2)nc(-n2cncn2)n1
solubility [39]: 165 µg/mL (≈ 578 µM)
CLint scaled [1]: 43 mL/min/kg
IC50 [3]: 1.4 nM

CNc1nc(NC)nc(NC2(C#N)CCCCC2)n1
CLint scaled [1]: 210 mL/min/kg
IC50 [2]: > 1000 nM
IC50 [3]: 153 nM

CNc1nc(NC2(C#N)CCCCCC2)nc(-n2cncn2)n1
solubility [39]: 9 µg/mL (≈ 28.7 µM)
CLint scaled [1]: 276 mL/min/kg
IC50 [3]: 0.42 nM

CNc1nc(N)nc(NC2(C#N)CCCCC2)n1
IC50 [3]: > 1000 nM
